Source: PubChem
p97 inhibitor – blocks human p97 ATPase activity | AID 1481 | 0.42% of 220,000 active | inhibition, % at 8 µM | recombinant p97 ATPase, Kinase-Glo ATP luminescence, 3 h; in the data active means inhibition above about 15%;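 further: 0% = DMSO vehicle and 100% = wells lacking enzyme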
Target sequence (P55072 whole entry, looked up): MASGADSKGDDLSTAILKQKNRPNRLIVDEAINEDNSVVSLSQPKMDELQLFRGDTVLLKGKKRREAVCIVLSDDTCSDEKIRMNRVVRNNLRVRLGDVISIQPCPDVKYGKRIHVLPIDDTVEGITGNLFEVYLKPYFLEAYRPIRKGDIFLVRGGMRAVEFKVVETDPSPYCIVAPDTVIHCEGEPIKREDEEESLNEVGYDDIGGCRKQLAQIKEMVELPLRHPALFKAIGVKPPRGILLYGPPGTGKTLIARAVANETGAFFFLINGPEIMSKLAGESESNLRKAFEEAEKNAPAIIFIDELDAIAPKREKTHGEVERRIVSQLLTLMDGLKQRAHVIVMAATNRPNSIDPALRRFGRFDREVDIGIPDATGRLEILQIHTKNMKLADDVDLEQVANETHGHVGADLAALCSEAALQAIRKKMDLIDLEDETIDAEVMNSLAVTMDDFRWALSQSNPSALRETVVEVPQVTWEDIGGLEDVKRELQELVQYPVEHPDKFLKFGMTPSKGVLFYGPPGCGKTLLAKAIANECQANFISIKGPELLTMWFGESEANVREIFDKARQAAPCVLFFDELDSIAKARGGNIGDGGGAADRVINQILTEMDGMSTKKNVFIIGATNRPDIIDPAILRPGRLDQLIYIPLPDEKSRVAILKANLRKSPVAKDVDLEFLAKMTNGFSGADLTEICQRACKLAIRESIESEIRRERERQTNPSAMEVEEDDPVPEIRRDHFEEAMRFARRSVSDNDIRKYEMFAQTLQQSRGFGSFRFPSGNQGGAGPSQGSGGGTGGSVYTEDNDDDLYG
Wee1 stabilizer – human Wee1 degradation inhibition, primary screen. P30291. HeLa Luc-Wee1K328M stability, luciferase luminescence; 100% = proteasome inhibitor MG132 effect. reporter increase, % at 5 µM. 1.2% of 220,000 active;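 active means activation above the mean of all tested compounds plus 3 SD, set per screening run, cut at about 8.8% in these data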;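 further: cells exposed to compound for 20 h before luminescence read; 0% = DMSO alone and 100% = MG132 at 30 µM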
APP 5'UTR act – APP 5'UTR luciferase reporter activation. SH-SY5Y APP 5'UTR luciferase reporter, luminescence; zero percent = DMSO vehicle wells. activation, % at 2 µM. 1% of 190,000 active. AID 1276;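 active means activation above a set limit, based on mean plus 3 SD of controls, cut at about 140% in these data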
STAT1 act – activators of IFN-gamma induced STAT1 signaling | NIH 3T3 STAT1-luciferase reporter, luminescence; 100% = IFN-gamma alone, no compound | activation (% of control), % at 5.5 µM | 2.6% of 200,000 active | AID 932;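 active means activation above the screen-wide mean activation plus 3 SD, cut at about 130% in these data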;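 further: raw ratio to IFN-gamma control signal so 100% means no change and 0% no light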
NF-kB neuron act – raises NF-kB expression in human neuronal cells. AID 1239. fold change at 12.5 µM. 1.6% of 190,000 active. NF-kB reporter expression; active compounds read high; in the data active means fold change above about 3.3
MDM2 E3 inh – blocks human Mdm2 ubiquitin ligase activity. Q00987. cell-based MDM2 ubiquitination luciferase reporter, 2 h; 0 = plate control, 100 = twice control, blank-subtracted. signal enhancement, % at 5 µM. 0.11% of 210,000 active. AID 1230;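 active means signal enhancement of 30% or more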;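 further: luminescence tracks abundance of the self-degrading MDM2-luciferase fusion protein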
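Assay system: mammalian cells stably expressing self-ubiquitinating, self-degrading MDM2 E3–luciferase fusion. Quantity: 2000 cells in each well. Medium: DMEM culture medium. Compound dosing: single-point 5 µM. Timing: cell settling 4 h, compound treatment 2 h, both 37 °C. Technique: luciferase luminescence. Read-out basis: percent signal gain over controls, blank-subtracted. Benchmarks: plate controls and plate blanks.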
Starred values were filed as active, the others as inactive; / = not tested or not shown. An excerpt weighted towards active compounds, which were near 4.6% of everything screened.

SMILES	p97 inhibitor	Wee1 stabilizer	APP 5'UTR act	STAT1 act	NF-kB neuron act	MDM2 E3 inh
O=C(Nc1ccc(S(=O)(=O)Nc2ncccn2)cc1)c1cccnc1	3.6	0.9	-1.9	134.3*	1.49	-5.1
CN(C)c1ncc(C2=C(Cl)C(=O)C(N3CCCC3)=C(Cl)C2=O)s1	10.4	-2.7	9.3	84.8	1.16	/
COc1cc(CN(C2CCCCC2)S(=O)(=O)c2ccc(S(=O)(=O)N(C)C3CCCCC3)cc2)cc(OC)c1OC	3.4	-1.9	-5.0	93.4	0.85	1.4
O=C(OCc1nc2ccccc2s1)c1cccs1	-2.1	0.2	-7.0	136.9*	1.23	-8.2
Clc1ccc(Nc2nc(NCCN3CCOCC3)nc(N3CCOCC3)n2)cc1	4.6	-2.1	-14.8	93.3	0.49	-0.7
O=C(NCCc1cccs1)c1cccs1	-3.9	4.5	94.5	133.9*	2.3	-89.8
O=C(CSc1ccccc1)N1CCc2ccccc21	-1.9	1.9	77.6	131.9*	3.05	-11.7
O=c1[nH]cc(N(CCO)CCO)c(=O)[nH]1	-0.3	9.5*	/	/	/	-4.9
CN(C)c1ccc(Nc2nc(-c3cccnc3)cs2)cc1	-1.2	4.0	187.8*	147.1*	4.35*	-17.1
CCOC(=O)c1ccc2nc(C)c(CCC(C)=O)c(Cl)c2c1	-7.8	3.0	53.1	129.2*	1.71	-0.8
CNC(=O)COC(=O)c1ccc(Cl)c(S(=O)(=O)N2CCCC2)c1	4.9	10.1*	11.3	102.5	1.23	-8.4
CC(=O)c1cccc(NC(=O)c2cnn3ccccc23)c1	-9.6	5.5	/	129.2*	3.36*	-17.9
Cc1cc(/C=C(\C#N)c2nc3ccccc3[nH]2)c(C)n1C	1.6	0.0	57.2	142.1*	2.67	-24.6
O=C(CCN1CCC(c2ccc(Cl)s2)=N1)c1ccc(Cl)s1	7.2	7.8	/	/	/	-14.4
CCOc1ccc(NC(=S)NCCCN2CCOCC2)cc1	3.9	-1.3	3.2	102.7	1.04	34.4*
COCCNC(=O)c1ccc2ccccc2n1	1.4	5.8	3.2	99.8	1.26	-16.1
COC(=O)CNC(c1ccccc1Cl)c1cc(Br)ccc1NS(=O)(=O)c1ccc(C)cc1 (centres undefined)	-1.6	2.2	28.2	110.4	0.77	-5.3
Cc1cc(=O)[nH]c(N/N=C/c2cn(CCC#N)nc2-c2ccccc2)n1	-5.7	-0.7	-3.5	95.4	1.16	-6.8
O=C(/C(C=Nc1cc2c(oc1=O)CCCC2=O)=C(\O)c1ccccc1)c1ccccc1	3.6	1.0	29.7	149.3*	1.18	-8.5
Cn1c(CN2CCCC2)nc2cc(NC(=O)c3ccc(Cl)cc3)ccc21	-2.6	2.9	37.7	146.1*	1.33	3.1
Cc1ccc(C)c(S(=O)(=O)N2CCN(c3ncccn3)CC2)c1	-2.3	5.8	-9.4	81.5	4.82*	13.1
COc1ccc(/C(N)=N/OC(=O)c2ccco2)cc1OC	4.9	6.1	79.5	148.9*	2.89	9.1
CCOC(=O)c1cc(-c2ccc3c(c2)OCCO3)n[nH]1	1.6	6.6	113.0	102.6	4.48*	-21.3
CCn1c(SCC(=O)NC2CCS(=O)(=O)C2)nnc1-c1ccccc1 (centres undefined)	-5.8	3.2	12.3	102.9	1.19	-10.3
C#CCSc1nnc(-c2ccc(C)cc2)o1	-4.4	-0.1	92.8	128.8*	3.72*	-17.2
SMILES	p97 inhibitor	Wee1 stabilizer	APP 5'UTR act	STAT1 act	NF-kB neuron act	MDM2 E3 inh
CN(C)c1ccc(/C=N/NC(=O)CCCO)cc1	7.7	1.1	1.1	113.3	2.28	-7.8
CCN(C(=O)c1cc2ccccc2oc1=O)c1ccccc1	3.4	-0.9	104.9	124.2	4.66*	/
Cc1nn(Cc2ccc(Cl)cc2)c2sc(C(=O)OCC(N)=O)cc12	-6.7	-1.3	-20.1	95.5	0.85	-15.4
Cc1cccc(S(=O)(=O)Nc2nc3ccccc3nc2Nc2ccc3c(c2)OCO3)c1	-0.2	5.9	23.0	90.2	0.83	-0.6
Cc1[nH]n(-c2ccccc2)c(=O)c1-c1ccc(Cl)cc1	3.1	-0.7	-5.8	99.2	1.4	10.0
Cc1ccc(C)c(S(=O)(=O)Nc2ccccc2C(=O)Nc2ccc(S(=O)(=O)Nc3ncccn3)cc2)c1	0.1	4.2	-14.3	91.8	1.26	-14.9
Cc1cc(OCC(=O)N2CCCCCC2)ccc1[N+](=O)[O-]	-0.3	3.3	57.1	137.5*	1.75	-5.4
CC(C)CN1C(=O)c2ccc(NC(=O)c3ccco3)cc2C1=O	-2.5	-2.7	9.0	129.8*	1.06	-3.1
Cc1cc2nccc(-c3cccnc3)n2n1	7.0	-4.7	0.6	100.8	1.04	9.6
c1ccc(OCCSc2nnnn2C2CCCCC2)cc1	-3.2	0.5	142.5*	132.9*	/	/
COc1ccc(NC(=O)c2cncc(Br)c2)cc1S(=O)(=O)N1CCCCC1	0.5	-1.5	-6.2	94.2	0.44	0.2
O=C(/C=C/c1c[nH]c2ccccc12)c1ccccc1	-5.4	3.2	116.8	135.8*	9.87*	-4.2
C=CCc1cccc2cc(C(=O)Nc3ccccc3C(=O)O)c(=O)oc12	22.2*	-2.8	9.1	32.4	0.96	-7.5
COc1ccccc1C(=O)O/N=C(\N)c1ccc(Cl)cc1	-0.8	5.3	69.7	139.8*	5.39*	-11.9
Cc1nc(NCc2ccco2)c2c3c(sc2n1)CCC3	4.2	-2.8	0.3	149.8*	0.88	-8.7
Cc1ccc2nc(-c3ccc(NC(=O)CN4CCN(c5ccccn5)CC4)cc3)sc2c1	1.5	8.1	/	/	/	-16.7
N#C/C(=C/c1ccc(N2CCOCC2)o1)c1nc2ccccc2[nH]1	2.9	0.8	157.9*	148.7*	2.78	/
Cc1cc(SCC(=O)NN)c2cc(Br)ccc2n1	5.7	1.4	/	/	/	-14.0
CCOC(=O)Cn1ccc(-c2ccccc2)c(C#N)c1=O	1.7	5.2	17.3	105.1	1.18	-2.7
Cn1c(CNC(=O)c2ccc(F)cc2)nc2ccccc21	2.0	-0.7	11.8	98.8	1.18	-5.2
CCOC(=O)N1CCN(CC(=O)N2CCC(C(N)=O)CC2)CC1	4.3	-4.1	8.5	104.9	0.89	-6.8
COc1cc(OC)cc(C(=O)NC(=S)Nc2nnn(C)n2)c1	-3.5	3.7	/	/	/	-7.8
O=S(=O)(c1ccc(F)cc1)N1CCCN(c2nccc(C(F)(F)F)n2)CC1	-3.2	9.5*	/	/	/	-4.6
O=C1CN(c2cc(Cl)cc(Cl)c2)C(=O)CN1/N=C/c1cccnc1	-6.9	2.8	/	/	/	77.0*
CCOc1cc(C(=O)Nc2cc(C)ccn2)cc(OCC)c1OCC	-3.9	1.3	3.0	107.7	1.09	4.8
COc1ccc(-c2nc(-c3cccc(C(F)(F)F)c3)no2)cc1OC	10.0	0.1	-5.5	109.6	1.26	-3.6
CCOC(=O)c1cc(-c2ccc(OC)cc2)nn1-c1ccc(C(=O)O)cc1	-0.6	0.9	-13.4	96.7	1.01	-8.9
COC(=O)c1ccc(NN=Nc2ccc(C)cc2)cc1	-7.4	-2.8	72.0	137.0*	1.74	1.1
